Bioassay records from PubChem BioAssay.
Shown are actives, neighbours in structure and some others; about 2% of the full set was active somewhere.
NR2E3 ag-1 – human photoreceptor-specific nuclear receptor agonism; Q9Y5X4; CHO-S Gal4-NCOR/VP16-NR2E3 two-hybrid, luciferase; inhibition of corepressor binding, % at 3.98 µM; 360,000 tested, 0.35% active; AID 602229;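 active = inhibition above the mean of all tested compounds plus 3 SD, cut at about 70% in these data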;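 also: 0% = DMSO with NR2E3 transfected cells and 100% = cells lacking NR2E3 construct; higher means lower luciferase signal from less NR2E3 corepressor binding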
Neddyl block – blocks human cullin neddylation. TR-FRET cullin neddylation, biochemical. calls only at 25 µM. 360,000 tested, 0.58% active. AID 651699; in the data active = inhibition above about 36%
Target sequence (P61081 whole entry, looked up): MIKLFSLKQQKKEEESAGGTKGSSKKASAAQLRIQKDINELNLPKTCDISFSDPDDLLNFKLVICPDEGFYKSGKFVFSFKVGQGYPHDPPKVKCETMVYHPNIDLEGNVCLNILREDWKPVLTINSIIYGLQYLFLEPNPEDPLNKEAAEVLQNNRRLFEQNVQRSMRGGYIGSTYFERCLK
Target sequence (Q13564 whole entry, looked up): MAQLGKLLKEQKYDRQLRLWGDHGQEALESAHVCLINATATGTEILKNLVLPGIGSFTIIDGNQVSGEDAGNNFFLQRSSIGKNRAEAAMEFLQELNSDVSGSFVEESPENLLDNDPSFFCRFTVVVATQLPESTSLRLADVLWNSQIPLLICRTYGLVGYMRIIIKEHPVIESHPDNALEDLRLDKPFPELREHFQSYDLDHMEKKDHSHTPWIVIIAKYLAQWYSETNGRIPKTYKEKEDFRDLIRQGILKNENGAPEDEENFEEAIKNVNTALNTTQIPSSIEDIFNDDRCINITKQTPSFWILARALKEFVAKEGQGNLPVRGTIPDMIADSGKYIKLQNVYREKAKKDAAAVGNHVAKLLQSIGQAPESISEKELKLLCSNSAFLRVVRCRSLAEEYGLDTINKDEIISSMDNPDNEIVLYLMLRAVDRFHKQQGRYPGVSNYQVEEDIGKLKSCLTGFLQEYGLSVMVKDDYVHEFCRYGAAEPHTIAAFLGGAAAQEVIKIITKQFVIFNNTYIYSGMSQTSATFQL
Rev-erbA mod – modulators of human Rev-erb alpha DNA binding | 370,000 tested, 0.79% active | Rev-erbα–FITC-DNA binding, fluorescence polarization, 90 min | activity, % at 10 µM | P20393;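 active = activity above about 14%, limit read from the data; passing the limit was not always enough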;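 also: 0% = DMSO wells with 35 nM protein and 100% = DMSO wells with 750 nM protein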
PG9 Ab binder – PG9 antibody binding by small molecule; TR-FRET gp120-PG9 antibody binding; inhibition, % at 6.7 µM; 360,000 tested, 0.43% active; AID 624416; in the data active = inhibition above about 8.5%
NR2E3 ag-2 – agonists of human nuclear receptor NR2E3; AID 2300; 320,000 tested, 0.12% active; inhibition of corepressor binding, % at 4.78 µM; GST-NR2E3/biotin-RetCOR TR-FRET, 1536-well; Q9Y5X4;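 active = percent inhibition above the cutoff of mean plus 3 SD of all tested compounds, set per screening campaign, cut at about 20% in these data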;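 also: 0% = DMSO wells and 100% = biotin wells as full block of FRET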
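Material: NR2E3–RetCOR corepressor complex / Incubation: Compound–protein incubation for 5 h at 4 °C / Dosing: compound at 4.8 µM, single dose / Detection: time-resolved FRET / Benchmarks: high control biotin, low control 0.6% DMSO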
Neddyl conf – cullin neddylation inhibition, confirmation | 1,800 tested, 13% active | shares compounds with Neddyl block | TR-FRET cullin neddylation biochemical assay | calls only at 25 µM; in the data active = inhibition above about 40%;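 also: neddylation substrate is the cullin 1 ring ligase complex with SKP2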
Active calls of the source: *; i = inactive; · = no result shown; + = active, no number.

SMILES	NR2E3 ag-1	Neddyl block	Rev-erbA mod	PG9 Ab binder	NR2E3 ag-2	Neddyl conf
COc1ccc(CCNC(=O)Cn2nc(-c3ccccc3)ccc2=O)cc1	·	·	3	·	·	·
COCCCNC(=S)N(CCCO)Cc1cc2cc3c(cc2[nH]c1=O)OCO3	-21	+	-5	-1	-1	i
COc1ccc(-n2ncc3c(NCCCN4CCOCC4)ncnc32)cc1	-13	+	0	-1	0	i
CN(CC(=O)Nc1ccccc1Cl)C(=O)COC(=O)c1ccc(C(F)(F)F)cc1	27	i	-2	-1	3	·
COC(=O)c1ccc(CNC(=O)C2CCC(=O)N(C3CCCCCC3)C2)cc1 (stereo not given)	3	i	2	-1	0	·
COc1ccccc1CNc1nc(NCc2cccc(OC)c2OC)c2sccc2n1	21	i	0	-1	·	·
COc1ccc(NC(=O)N2c3ccc(OC)cc3C(C)=CC2(C)C)cc1	8	+	1	-3	0	·
O=C(Nc1cccnc1Cl)c1cc(-c2cccc(O)c2)on1	-4	+	-19	-1	-17	+
CC1Cc2ccccc2N1C(=O)c1cc2c(=O)n3ccccc3nc2n1C (stereo not given)	-10	+	-4	2	10	+
CCCCN(CC)CCCNC(=O)c1cc2c(-c3ccc(OC)c(OC)c3)nn(C)c2s1	-7	+	2	-3	1	i
CCOc1ccc(NC(=O)COC(=O)c2ccc3ncsc3c2)cc1OCC	-27	+	4	-3	·	i
CCOC(=O)C1=CCN(S(=O)(=O)c2ccccc2Cl)C1c1cccc(C)c1 (stereo not given)	4	i	10	0	·	·
Cc1ccccc1-n1c(-c2ccco2)n[nH]c1=S	-14	·	-2	1	0	·
COc1ccc(C=NNC(=O)c2ccccc2OCc2ccc(F)cc2)c(OC)c1	-17	+	-4	-1	·	i
Cc1ccc(NC(=O)c2cccc3c2C(=O)N(C2CCCCC2)C3)c(Cl)c1	-16	i	·	·	-3	·
C=CCOc1ccccc1CNc1ccc2[nH]c(=O)[nH]c2c1	-22	+	2	-4	0	i
CCOc1ccc2[nH]c(=O)c(CN(Cc3ccco3)C(CC)c3nnnn3Cc3ccccc3)cc2c1 (stereo not given)	-28	+	-5	-1	5	i
Nc1[nH]c(C(=O)c2ccccc2)c(-c2ccccc2C(F)(F)F)c1C(=O)NCCc1c[nH]c2ccccc12	-28	i	-1	-1	·	·
Cc1c(/C=C(\CC(=O)O)c2nc3ccccc3s2)cc(C#N)n1C	-25	+	4	0	2	·
CCOc1ccc(NC(=O)CN2CCCN(c3ccc(OC)cc3)CC2)cc1	·	·	0	·	·	·
C=CCCC1CN(Cc2ccc(OC)cc2)S(=O)(=O)c2c(cccc2N(C)S(=O)(=O)c2ccc(C)cc2)O1 (stereo not given)	·	·	-6	2	·	·
CCCc1c(C)[nH]c2nc3ccccc3n2c1=O	-19	+	1	-1	-2	i
O=C1NC(c2ccc3c(c2)OCO3)Oc2ccccc21 (stereo not given)	7	+	0	0	-2	i
COc1ccc2cc(C(=O)N/N=C/c3cc(OC)c(OC)c(OC)c3)[nH]c2c1	-34	+	6	-2	-2	+
C=CCN1C(=O)[C@@H](CC(=O)NCc2ccc(OC)c(OC)c2)[C@]2(C(=O)OC)CCCCC=C12	·	·	7	·	·	·
SMILES	NR2E3 ag-1	Neddyl block	Rev-erbA mod	PG9 Ab binder	NR2E3 ag-2	Neddyl conf
CN(C)[C@H]1CCN([C@@H]2CS(=O)(=O)N[C@H]2COCc2ccccc2)C1	-3	i	-2	-1	·	·
COC(=O)C[C@@H]1CC[C@H]2[C@H](COc3ccc(NC(=O)c4ccc(OC)cc4)cc3C(=O)N2C)O1	·	·	0	·	·	·
C=CCNc1ncnc2c1cnn2-c1ccc(OC)cc1	-81	+	-1	1	3	i
O=C(CNC(=O)c1ccco1)N/N=C/c1cc(Br)ccc1O	-23	+	5	1	-1	i
COc1ccc(NC(=O)CN(C)C(=O)c2ccc(NS(=O)(=O)c3ccc(F)cc3)cc2)cc1	-3	i	-2	0	2	·
CCCC(=O)OC[C@H]1CN(C2CCCC2)S(=O)(=O)c2c(Oc3ccc(C(C)(C)C)cc3)cccc2O1	·	·	6	-2	·	·
